ChEMBL document CHEMBL1143769, “Ezetimibe analogs with a reorganized azetidinone ring: Design, synthesis, and evaluation of cholesterol absorption inhibitions” (2007)

Columns and labels:
Rattus norvegicus [1] = test: Decrease in total cholesterol levels in high-cholesterol diet fed Wistar rat at 4 mg/kg/day; type: functional; set-up: scale not given: the % may be the effect or the level left
Procedure, shortened: (§1)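 Rats fed a high-cholesterol, high-fat diet; drug suspended in 0.5% sodium carboxymethyl cellulose (40 mg/100 ml) and given intragastrically at 4 mg/kg/day. After a 16 h fast, tail blood was collected and serum total cholesterol and LDL-cholesterol measured. 8–18 rats per group; percent change calculated against high-cholesterol-diet animals.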

Rattus norvegicus [2] = test: Decrease in LDL-cholesterol levels in high-cholesterol diet fed Wistar rat at 4 mg/kg/day; type: functional; set-up: scale not given: the % may be the effect or the level left; procedure, shortened: as §1

SMILES	Activity (Rattus norvegicus [1])	Activity (Rattus norvegicus [2])
O=C1[C@H](c2ccc(F)cc2)[C@@H](c2ccc(O)cc2)N1CC[C@H](O)c1ccc(F)cc1	-26%	-22%
O=C1[C@H](c2ccc(F)cc2)[C@@H](c2ccc(O)cc2)N1CC[C@@H](O)c1ccc(F)cc1	-17%	-5%
O=C1[C@@H](c2ccc(F)cc2)[C@H](c2ccc(O)cc2)N1CC[C@@H](O)c1ccc(F)cc1	-18%	-35%
O=C1[C@@H](c2ccc(F)cc2)[C@H](c2ccc(O)cc2)N1CC[C@H](O)c1ccc(F)cc1	-25%	-29%
O=C1[C@H](CC[C@H](O)c2ccc(F)cc2)[C@@H](c2ccc(O)cc2)N1c1ccc(F)cc1 [EZETIMIBE]	-51%	-47%
